Drawing on ChEMBL document CHEMBL4043093, “2-Oxo-3, 4-dihydropyrimido[4, 5-d]pyrimidinyl derivatives as new irreversible pan fibroblast growth factor receptor (FGFR) inhibitors” (Eur J Med Chem, 2017), this text covers Activity and IC50 for one compound.

Test [1] deals with Proto-oncogene tyrosine-protein kinase Src (Homo sapiens) (UniProt P12931). In words: Inhibition of wild-type human partial length SRC (L240 to L536 residues) expressed in Escherichia coli BL21 assessed as residual activity at 1000 nM after 30 mins by Kinomescan method relative to control.
In test [2] the target is Serine/threonine-protein kinase PAK 6 (Homo sapiens) (UniProt Q9NQU5). Nature of the test: Inhibition of wild-type human partial length PAK6 (N298 to C681 residues) expressed in Escherichia coli BL21 assessed as residual activity at 1000 nM after 30 mins by Kinomescan method relative to control.
In test [3] the target is Serine/threonine-protein kinase Nek10 (Homo sapiens) (UniProt Q6ZWH5). Nature of the test: Inhibition of wild-type human partial length NEK10 (L488 to R809 residues) expressed in HEK293 cells assessed as residual activity at 1000 nM after 30 mins by Kinomescan method relative to control. The class given is cell-based.
Test [4] has as its system Hepatocyte growth factor receptor (Homo sapiens), P08581 [Y1235D]. In words: Inhibition of human partial length MET Y1235D mutant (D1010 to S1367 residues) expressed in Escherichia coli BL21 assessed as residual activity at 1000 nM after 30 mins by Kinomescan method relative to control. The procedure, abridged: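 KINOMEscan binding panel of 456 kinases, with the test compound at a single concentration of 1 µM. Read-out is Percent Control.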

Test [5] deals with SRSF protein kinase 1 (Homo sapiens) (UniProt Q96SB4). In words: Inhibition of wild-type human full length SRPK1 (M1 to S655 residues) expressed in Escherichia coli BL21 assessed as residual activity at 1000 nM after 30 mins by Kinomescan method relative to control.
In test [6] the target is Phosphatidylinositol 5-phosphate 4-kinase type-2 gamma (Homo sapiens) (UniProt Q8TBX8). Nature of the test: Inhibition of wild-type human partial length PIP5K2C (M1 to A421 residues) expressed in HEK293 cells assessed as residual activity at 1000 nM after 30 mins by Kinomescan method relative to control. The class given is cell-based.
Test [7] deals with Rho-associated protein kinase 1 (Homo sapiens) (UniProt Q13464). Nature of the test: Inhibition of wild-type human partial length ROCK1 (M1 to R415 residues) expressed in HEK293 cells assessed as residual activity at 1000 nM after 30 mins by Kinomescan method relative to control. Format: cell-based.
The target in test [8] is Activin receptor type-1B (Homo sapiens) (UniProt P36896). Nature of the test: Inhibition of wild-type human ACVR1B (S187 to I505 residues) expressed in Escherichia coli BL21 assessed as residual activity at 1000 nM after 30 mins by Kinomescan method relative to control. The procedure, abridged:
(§1)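 Single-point screen at a fixed 1 µM, run within a 456-kinase DiscoveRx KINOMEscan panel. Each kinase's read-out is Percent Control, i.e. signal relative to a control without compound. Hits were scored by a Percent Control < 35 cut-off, and an S(35) selectivity score was calculated across the non-mutant kinases.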

The target of test [9] is Dual specificity mitogen-activated protein kinase kinase 3 (Homo sapiens) (UniProt P46734). In words: Inhibition of wild-type human full length MEK3 (M1 to S318 residues) expressed in HEK293 cells assessed as residual activity at 1000 nM after 30 mins by Kinomescan method relative to control. Format: cell-based. In short, it runs like this:
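Single-concentration screen at 1 µM across a 456-kinase KINOMEscan panel. The read-out is Percent Control for each kinase.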

Test [10] deals with Mitogen-activated protein kinase 14 (Homo sapiens) (UniProt Q16539). In words: Inhibition of wild-type human full length p38-alpha (M1 to S360 residues) expressed in Escherichia coli BL21 assessed as residual activity at 1000 nM after 30 mins by Kinomescan method relative to control.
The target in test [11] is Cyclin-dependent kinase 13 (Homo sapiens) (UniProt Q14004). Nature of the test: Inhibition of wild-type human partial length CDC2L5 (H675 to S1054 residues) expressed in HEK293 cells assessed as residual activity at 1000 nM after 30 mins by Kinomescan method relative to control. The class given is cell-based.
Test [12] has as its target Receptor tyrosine-protein kinase erbB-2 (Homo sapiens) (UniProt P04626). Nature of the test: Inhibition of wild-type human partial length ERBB2 (K646 to V1225 residues) expressed in HEK293 cells assessed as residual activity at 1000 nM after 30 mins by Kinomescan method relative to control. Format: cell-based.
Test [13] addresses Ephrin type-A receptor 5 (Homo sapiens) (UniProt P54756). Nature of the test: Inhibition of wild-type human partial length EPHA5 (T627 to V930 residues) expressed in Escherichia coli BL21 assessed as residual activity at 1000 nM after 30 mins by Kinomescan method relative to control.
The target in test [14] is Cyclin-dependent kinase 11A (Homo sapiens) (UniProt Q9UQ88). In words: Inhibition of wild-type human partial length CDC2L2 (D391 to K730 residues) expressed in Escherichia coli BL21 assessed as residual activity at 1000 nM after 30 mins by Kinomescan method relative to control.
Test [15] addresses Serine/threonine-protein kinase WNK4 (Homo sapiens) (UniProt Q96J92). Nature of the test: Inhibition of wild-type human partial length WNK4 (A31 to D461 residues) expressed in HEK293 cells assessed as residual activity at 1000 nM after 30 mins by Kinomescan method relative to control. Format: cell-based.
Test [16] deals with Cyclin-dependent kinase 7 (Homo sapiens) (UniProt P50613). In words: Inhibition of wild-type human full length CDK7 (M1 to L344 residues) expressed in HEK293 cells assessed as residual activity at 1000 nM after 30 mins by Kinomescan method relative to control. Format: cell-based. The procedure, abridged: as §1
The target of test [17] is Serine/threonine-protein kinase SIK2 (Homo sapiens) (UniProt Q9H0K1). In words: Inhibition of wild-type human full length SIK2 (M1 to N926 residues) expressed in Escherichia coli BL21 assessed as residual activity at 1000 nM after 30 mins by Kinomescan method relative to control.
Test [18] deals with Mitogen-activated protein kinase kinase kinase 6 (Homo sapiens) (UniProt O95382). In words: Inhibition of wild-type human partial length ASK2 (M278 to R972 residues) expressed in HEK293 cells assessed as residual activity at 1000 nM after 30 mins by Kinomescan method relative to control. The class given is cell-based.
In test [19] the target is RAC-gamma serine/threonine-protein kinase (Homo sapiens) (UniProt Q9Y243). In words: Inhibition of wild-type human partial length AKT3 expressed in Escherichia coli BL21 assessed as residual activity at 1000 nM after 30 mins by Kinomescan method relative to control.
The target of test [20] is Fibroblast growth factor receptor 3 (Homo sapiens, UniProt P22607). In words: Inhibition of human recombinant His-tagged FGFR3 cytoplasmic domain (399 to 806 residues) expressed in baculovirus using Tyr-4 peptide after 1 hr by FRET-based Z'-Lyte assay.
Test [21] has as its target Serine/threonine-protein kinase Nek1 (Homo sapiens) (UniProt Q96PY6). In words: Inhibition of wild-type human partial length NEK1 (M1 to K278 residues) expressed in Escherichia coli BL21 assessed as residual activity at 1000 nM after 30 mins by Kinomescan method relative to control.
The target in test [22] is Serine/threonine-protein kinase Chk1 (Homo sapiens) (UniProt O14757). Nature of the test: Inhibition of wild-type human partial length CHEK1 (M1 to G289 residues) expressed in Escherichia coli BL21 assessed as residual activity at 1000 nM after 30 mins by Kinomescan method relative to control.

Sequence of Mitogen-activated protein kinase kinase kinase 6 (Homo sapiens) (O95382 whole entry, the tested form may be a part): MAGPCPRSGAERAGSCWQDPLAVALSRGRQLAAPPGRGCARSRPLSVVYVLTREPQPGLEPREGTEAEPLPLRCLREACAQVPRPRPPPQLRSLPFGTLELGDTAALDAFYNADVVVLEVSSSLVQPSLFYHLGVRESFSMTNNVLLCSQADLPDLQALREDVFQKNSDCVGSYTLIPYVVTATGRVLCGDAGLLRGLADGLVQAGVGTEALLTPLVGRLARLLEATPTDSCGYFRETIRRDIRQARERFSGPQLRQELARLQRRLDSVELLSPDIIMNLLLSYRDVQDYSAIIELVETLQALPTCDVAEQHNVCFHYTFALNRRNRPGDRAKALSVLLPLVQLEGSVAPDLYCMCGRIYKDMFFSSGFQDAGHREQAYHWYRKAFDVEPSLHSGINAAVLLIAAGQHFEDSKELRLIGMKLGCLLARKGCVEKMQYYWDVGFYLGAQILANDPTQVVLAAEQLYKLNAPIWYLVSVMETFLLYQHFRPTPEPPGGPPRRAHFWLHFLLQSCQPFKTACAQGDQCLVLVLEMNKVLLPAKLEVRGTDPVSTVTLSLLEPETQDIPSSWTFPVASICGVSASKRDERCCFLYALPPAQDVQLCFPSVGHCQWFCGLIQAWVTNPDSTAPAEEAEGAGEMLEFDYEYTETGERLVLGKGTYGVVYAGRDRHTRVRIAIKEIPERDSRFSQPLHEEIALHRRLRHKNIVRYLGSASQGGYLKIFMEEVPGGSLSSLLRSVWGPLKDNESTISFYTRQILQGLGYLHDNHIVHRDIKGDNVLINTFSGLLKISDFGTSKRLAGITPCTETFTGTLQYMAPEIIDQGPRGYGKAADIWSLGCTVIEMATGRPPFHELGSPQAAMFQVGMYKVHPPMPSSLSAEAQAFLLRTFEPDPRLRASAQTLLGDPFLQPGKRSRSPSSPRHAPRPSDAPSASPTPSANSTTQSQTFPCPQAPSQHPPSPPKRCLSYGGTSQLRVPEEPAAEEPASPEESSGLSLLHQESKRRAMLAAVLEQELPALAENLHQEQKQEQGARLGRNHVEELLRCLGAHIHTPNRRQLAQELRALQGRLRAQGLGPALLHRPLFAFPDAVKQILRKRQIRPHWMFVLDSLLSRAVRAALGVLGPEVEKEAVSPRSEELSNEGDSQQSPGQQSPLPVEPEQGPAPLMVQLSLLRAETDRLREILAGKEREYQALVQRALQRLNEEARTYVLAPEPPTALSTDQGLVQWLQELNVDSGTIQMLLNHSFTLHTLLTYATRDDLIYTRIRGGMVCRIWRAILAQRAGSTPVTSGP
Sequence of Mitogen-activated protein kinase 14 (Homo sapiens) (Q16539 whole entry, the tested form may be a part): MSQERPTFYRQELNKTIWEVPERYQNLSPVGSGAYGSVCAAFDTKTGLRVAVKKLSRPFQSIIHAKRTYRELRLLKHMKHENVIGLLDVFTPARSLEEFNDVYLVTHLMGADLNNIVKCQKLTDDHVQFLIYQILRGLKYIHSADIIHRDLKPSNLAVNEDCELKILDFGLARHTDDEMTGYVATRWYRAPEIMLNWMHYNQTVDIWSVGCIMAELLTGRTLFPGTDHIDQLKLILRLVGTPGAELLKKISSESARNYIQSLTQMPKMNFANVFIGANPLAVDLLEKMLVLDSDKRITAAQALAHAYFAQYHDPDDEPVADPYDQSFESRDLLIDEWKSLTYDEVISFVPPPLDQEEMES
Sequence of Serine/threonine-protein kinase WNK4 (Homo sapiens) (Q96J92 whole entry, the tested form may be a part): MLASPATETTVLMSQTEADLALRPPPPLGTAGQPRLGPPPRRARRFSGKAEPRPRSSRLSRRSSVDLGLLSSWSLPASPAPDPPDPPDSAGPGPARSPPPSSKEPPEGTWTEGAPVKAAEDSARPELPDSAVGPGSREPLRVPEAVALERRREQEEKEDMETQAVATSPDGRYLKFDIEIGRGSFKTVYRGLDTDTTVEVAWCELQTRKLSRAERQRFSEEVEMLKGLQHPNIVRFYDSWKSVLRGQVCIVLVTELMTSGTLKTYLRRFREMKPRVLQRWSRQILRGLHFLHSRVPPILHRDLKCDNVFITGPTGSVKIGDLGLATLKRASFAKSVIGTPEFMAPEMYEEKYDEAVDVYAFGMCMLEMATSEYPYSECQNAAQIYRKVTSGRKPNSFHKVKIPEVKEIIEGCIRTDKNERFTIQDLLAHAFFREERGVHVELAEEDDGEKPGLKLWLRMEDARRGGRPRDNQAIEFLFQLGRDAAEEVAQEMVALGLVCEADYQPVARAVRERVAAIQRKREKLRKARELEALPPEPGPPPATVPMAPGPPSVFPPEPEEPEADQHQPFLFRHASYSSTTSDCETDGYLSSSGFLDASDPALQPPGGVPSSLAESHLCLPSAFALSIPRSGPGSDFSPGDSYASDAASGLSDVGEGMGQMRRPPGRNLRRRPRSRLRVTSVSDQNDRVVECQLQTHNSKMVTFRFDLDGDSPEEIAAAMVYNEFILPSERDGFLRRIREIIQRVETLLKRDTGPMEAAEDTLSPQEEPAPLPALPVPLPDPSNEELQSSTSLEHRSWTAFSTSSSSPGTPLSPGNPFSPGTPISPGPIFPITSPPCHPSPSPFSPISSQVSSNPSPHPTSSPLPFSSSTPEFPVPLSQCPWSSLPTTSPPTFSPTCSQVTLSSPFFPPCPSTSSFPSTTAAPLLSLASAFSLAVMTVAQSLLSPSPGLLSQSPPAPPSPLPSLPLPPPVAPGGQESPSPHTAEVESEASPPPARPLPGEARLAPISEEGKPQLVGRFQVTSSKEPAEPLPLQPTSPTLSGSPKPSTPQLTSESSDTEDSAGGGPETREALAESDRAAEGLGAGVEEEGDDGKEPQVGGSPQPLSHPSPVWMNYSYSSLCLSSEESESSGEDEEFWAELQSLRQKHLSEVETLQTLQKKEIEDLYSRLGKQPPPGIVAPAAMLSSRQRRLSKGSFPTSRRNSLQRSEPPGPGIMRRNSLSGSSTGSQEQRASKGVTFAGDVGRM
Sequence of Ephrin type-A receptor 5 (Homo sapiens) (P54756 whole entry, the tested form may be a part): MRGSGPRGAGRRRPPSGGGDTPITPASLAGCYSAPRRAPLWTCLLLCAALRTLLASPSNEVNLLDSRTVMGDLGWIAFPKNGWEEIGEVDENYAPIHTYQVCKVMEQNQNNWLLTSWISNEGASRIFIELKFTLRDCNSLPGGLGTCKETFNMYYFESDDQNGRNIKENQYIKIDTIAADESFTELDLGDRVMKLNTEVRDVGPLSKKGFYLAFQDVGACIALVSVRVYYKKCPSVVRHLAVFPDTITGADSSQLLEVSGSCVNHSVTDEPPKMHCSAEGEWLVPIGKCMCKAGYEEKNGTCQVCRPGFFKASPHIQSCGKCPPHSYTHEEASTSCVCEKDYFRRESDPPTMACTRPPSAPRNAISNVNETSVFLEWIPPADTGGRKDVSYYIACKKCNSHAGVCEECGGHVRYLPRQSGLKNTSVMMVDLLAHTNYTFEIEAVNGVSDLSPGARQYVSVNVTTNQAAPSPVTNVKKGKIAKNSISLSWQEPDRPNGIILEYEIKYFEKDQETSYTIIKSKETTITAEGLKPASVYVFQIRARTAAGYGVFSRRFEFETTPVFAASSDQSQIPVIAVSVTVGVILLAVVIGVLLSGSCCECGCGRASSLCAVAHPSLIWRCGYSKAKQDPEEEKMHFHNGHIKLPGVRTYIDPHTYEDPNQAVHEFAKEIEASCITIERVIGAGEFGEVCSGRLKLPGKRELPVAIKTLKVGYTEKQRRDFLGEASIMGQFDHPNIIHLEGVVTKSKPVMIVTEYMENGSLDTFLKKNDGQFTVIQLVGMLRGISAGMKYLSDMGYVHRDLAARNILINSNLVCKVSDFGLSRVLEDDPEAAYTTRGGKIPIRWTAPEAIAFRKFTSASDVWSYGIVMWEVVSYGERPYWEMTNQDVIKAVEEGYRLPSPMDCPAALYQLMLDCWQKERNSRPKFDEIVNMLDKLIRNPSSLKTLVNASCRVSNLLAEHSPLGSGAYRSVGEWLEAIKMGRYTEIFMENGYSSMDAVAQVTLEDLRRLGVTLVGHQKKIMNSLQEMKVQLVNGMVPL
Sequence of Dual specificity mitogen-activated protein kinase kinase 3 (Homo sapiens) (P46734 whole entry, the tested form may be a part): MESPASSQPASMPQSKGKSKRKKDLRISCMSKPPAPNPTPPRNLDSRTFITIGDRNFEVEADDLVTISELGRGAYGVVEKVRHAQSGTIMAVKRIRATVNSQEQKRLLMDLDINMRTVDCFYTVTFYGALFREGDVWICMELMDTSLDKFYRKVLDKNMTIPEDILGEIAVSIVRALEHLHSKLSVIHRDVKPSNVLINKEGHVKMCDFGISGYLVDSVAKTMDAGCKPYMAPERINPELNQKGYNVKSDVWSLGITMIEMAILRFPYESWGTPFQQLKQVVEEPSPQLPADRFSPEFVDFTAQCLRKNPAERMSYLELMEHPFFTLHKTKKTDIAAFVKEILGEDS
Sequence of Cyclin-dependent kinase 11A (Homo sapiens) (Q9UQ88 whole entry, the tested form may be a part): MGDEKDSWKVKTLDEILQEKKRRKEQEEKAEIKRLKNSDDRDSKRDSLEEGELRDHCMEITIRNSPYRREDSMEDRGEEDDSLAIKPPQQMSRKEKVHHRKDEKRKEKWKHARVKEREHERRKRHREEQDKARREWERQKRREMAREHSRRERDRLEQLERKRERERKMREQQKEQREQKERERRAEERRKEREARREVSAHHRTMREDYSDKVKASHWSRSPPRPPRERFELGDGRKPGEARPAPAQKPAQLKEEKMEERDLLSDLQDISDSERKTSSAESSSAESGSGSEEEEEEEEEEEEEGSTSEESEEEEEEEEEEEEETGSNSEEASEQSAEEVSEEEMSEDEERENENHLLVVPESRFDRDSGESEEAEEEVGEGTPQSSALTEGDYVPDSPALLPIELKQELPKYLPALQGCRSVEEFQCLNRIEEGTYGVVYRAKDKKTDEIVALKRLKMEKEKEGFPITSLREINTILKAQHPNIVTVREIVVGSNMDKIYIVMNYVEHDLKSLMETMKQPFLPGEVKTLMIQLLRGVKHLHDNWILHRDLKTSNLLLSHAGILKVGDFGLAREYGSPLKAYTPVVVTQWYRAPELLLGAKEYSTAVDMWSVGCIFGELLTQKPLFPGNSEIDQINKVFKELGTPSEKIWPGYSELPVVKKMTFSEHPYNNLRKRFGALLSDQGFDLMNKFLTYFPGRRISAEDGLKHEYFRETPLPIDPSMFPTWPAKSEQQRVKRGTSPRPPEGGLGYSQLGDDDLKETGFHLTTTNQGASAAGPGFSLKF

For orientation: IC50 means the concentration that inhibits the measured activity by half. Consider `COc1cc(OC)c(Cl)c(N2Cc3cnc(Nc4ccc(F)cc4)nc3N(C3CCN(C(=O)/C=C/CN(C)C)CC3)C2=O)c1Cl`, for which the Activity in test [1] came to 11%; in test [2], 100%; in test [3], 86%; in [4], 100%; in [5], 80%; in [6] it was 6.3%. The Activity is 100% in [7]; 100% in test [8]; 90% in test [9]; 98% in [10]; 100% in test [11]; 96% in test [12]. Also, the Activity turned out to be 100% in test [13]; 88% in test [14]; 100% in test [15]; 100% in [16]; 89% in [17]; 100% in [18]. Also, the Activity in test [19] amounted to 96%; in test [21], 73%; in test [22] it was 100%. The IC50 in test [20] was 5.07 nM.
